Experimental data published in ChEMBL document CHEMBL4190234, “Design, synthesis and anticancer activity of new monastrol analogues bearing 1,3,4-oxadiazole moiety” (Eur J Med Chem, 2017).

How the values were obtained:
HL-60(TB) [1] = test: Growth inhibition of human HL-60(TB) cells incubated for 24 hrs by MTT assay; format: functional, cell-based; conditions: HL-60, 24 h
How it was run: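 Cells at 1.2-1.8×10^4 cells/ml in DMEM with 10% FBS, 10 µg/ml insulin and 1% penicillin/streptomycin, plated overnight at 37°C. Serial 10-fold dilutions added to 0.01–100 µM final, medium as negative control, 24 h. MTT (5 mg/ml) added for 4 h, formazan dissolved in acid-isopropanol, A490 read. Eight separate experiments; percent viable cells used to derive IC50.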

MOLT-4 [2] = test: Potency index, ratio of monastrol IC50 to compound IC50 for human MOLT4 cells; format: functional
HL-60(TB) [3] = test: Potency index, ratio of monastrol IC50 to compound IC50 for human HL-60(TB) cells; format: functional
HL-60(TB) [4] = test: Cell cycle arrest in human HL-60(TB) cells assessed as accumulation of apoptotic cells in pre-G phase at 0.112 uM after 24 hrs by propidium iodide staining based flow cytometry (reference value: 1.44%); format: functional
HL-60(TB) [5] = test: Cell cycle arrest in human HL-60(TB) cells assessed as accumulation at G0/G1 phase at 0.112 uM after 24 hrs by propidium iodide staining based flow cytometry (reference value: 68.43%); format: functional
HL-60(TB) [6] = test: Cell cycle arrest in human HL-60(TB) cells assessed as accumulation at G2/M phase at 0.112 uM after 24 hrs by propidium iodide staining based flow cytometry (reference value: 7.29%); format: functional
HL-60(TB) [7] = test: Cell cycle arrest in human HL-60(TB) cells assessed as accumulation at S phase at 0.112 uM after 24 hrs by propidium iodide staining based flow cytometry (reference value: 22.84%); format: functional
HL-60(TB) [8] = test: Induction of apoptosis in human HL-60(TB) cells assessed as live cells at 0.112 uM after 24 hrs by Annexin V-FITC/propidium iodide staining based flow cytometry (reference value: 98.57%); format: functional
HL-60(TB) [9] = test: Induction of apoptosis in human HL-60(TB) cells assessed as early apoptotic cells at 0.112 uM after 24 hrs by Annexin V-FITC/propidium iodide staining based flow cytometry (reference value: 0.84%); format: functional
HL-60(TB) [10] = test: Induction of apoptosis in human HL-60(TB) cells assessed as late apoptotic cells at 0.112 uM after 24 hrs by Annexin V-FITC/propidium iodide staining based flow cytometry (reference value: 0.39%); format: functional
HL-60(TB) [11] = test: Induction of apoptosis in human HL-60(TB) cells assessed as necrotic cells at 0.112 uM after 24 hrs by Annexin V-FITC/propidium iodide staining based flow cytometry (reference value: 0.2%); format: functional
HL-60(TB) [12] = test: Induction of apoptosis in human HL-60(TB) cells assessed as increase in apoptotic cells at 0.112 uM after 24 hrs by Annexin V-FITC/propidium iodide staining based flow cytometry relative to control; format: functional
MOLT-4 [13] = test: Cell cycle arrest in human MOLT4 cells assessed as accumulation of apoptotic cells in pre-G phase at 0.16 uM after 24 hrs by propidium iodide staining based flow cytometry (reference value: 0.88%); format: functional
How it was run: (§1)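 MOLT-4 cells (1×10^6) exposed 24 h to 0.160 or 0.430 μM test agent, DMSO (0.002%) control; trypsinized, washed in ice-cold PBS, fixed in ice-cold 70% ethanol ≥2 h at 4°C, washed, stained with propidium iodide DNA kit; cell cycle distribution (pre-G, G0/G1, S, G2/M) by flow cytometry.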

MOLT-4 [14] = test: Cell cycle arrest in human MOLT4 cells assessed as accumulation at G0/G1 phase at 0.16 uM after 24 hrs by propidium iodide staining based flow cytometry (reference value: 74.22%); format: functional; how it was run: as §1
MOLT-4 [15] = test: Cell cycle arrest in human MOLT4 cells assessed as accumulation at G2/M phase at 0.16 uM after 24 hrs by propidium iodide staining based flow cytometry (reference value: 4.35%); format: functional; how it was run: as §1
MOLT-4 [16] = test: Cell cycle arrest in human MOLT4 cells assessed as accumulation at S phase at 0.16 uM after 24 hrs by propidium iodide staining based flow cytometry (reference value: 20.55%); format: functional; how it was run: as §1
MOLT-4 [17] = test: Induction of apoptosis in human MOLT4 cells assessed as live cells at 0.16 uM after 24 hrs by Annexin V-FITC/propidium iodide staining based flow cytometry (reference value: 99.12%); format: functional
MOLT-4 [18] = test: Induction of apoptosis in human MOLT4 cells assessed as early apoptotic cells at 0.16 uM after 24 hrs by Annexin V-FITC/propidium iodide staining based flow cytometry (reference value: 0.53%); format: functional
MOLT-4 [19] = test: Induction of apoptosis in human MOLT4 cells assessed as late apoptotic cells at 0.16 uM after 24 hrs by Annexin V-FITC/propidium iodide staining based flow cytometry (reference value: 0.24%); format: functional
MOLT-4 [20] = test: Induction of apoptosis in human MOLT4 cells assessed as necrotic cells at 0.16 uM after 24 hrs by Annexin V-FITC/propidium iodide staining based flow cytometry (reference value: 0.11%); format: functional
MOLT-4 [21] = test: Induction of apoptosis in human MOLT4 cells assessed as increase in apoptotic cells at 0.16 uM after 24 hrs by Annexin V-FITC/propidium iodide staining based flow cytometry relative to control; format: functional

In the case of `CCOC(=O)C1=C(C)NC(SCc2nnc(-c3ccc(Cl)cc3)o2)=NC1c1ccc(Br)cc1` (stereo unspecified), the IC50 (HL-60(TB) [1]) is reported as 143 nM and the “Ratio IC50” value (MOLT-4 [2]) is reported as 3.

In the case of `CCOC(=O)C1=C(C)NC(SCc2nnc(-c3ccc(Cl)cc3)o2)=NC1c1cccc(Cl)c1` (stereo unspecified), the IC50 (HL-60(TB) [1]) is reported as 56 nM, the “Ratio IC50” value (HL-60(TB) [3]) is reported as 2.5 and the Activity (HL-60(TB) [4]) is reported as 24.72%. The Activity (HL-60(TB) [5]) was 32.88%, the Activity (HL-60(TB) [6]) was 14.81% and the Activity (HL-60(TB) [7]) was 27.59%. For the same compound, the Activity (HL-60(TB) [8]) was 75.28%, the Activity (HL-60(TB) [9]) was 17.09% and the Activity (HL-60(TB) [10]) was 6.67%. For the same compound, the Activity (HL-60(TB) [11]) was 1.36% and the “fold change (FC)” value (HL-60(TB) [12]) was 19.3.

`CCOC(=O)C1=C(C)NC(SCc2nnc(-c3ccc(Cl)cc3)o2)=NC1c1ccc(Cl)cc1` (stereo unspecified) was tested, and the IC50 (HL-60(TB) [1]) was 103 nM and the “Ratio IC50” value (HL-60(TB) [3]) was 1.5.

`CCOC(=O)C1=C(C)NC(SCc2nnc(-c3ccc(Cl)cc3)o2)=NC1c1ccc(Cl)cc1Cl` (stereo unspecified) was tested, and the IC50 (HL-60(TB) [1]) was 153 nM, the “Ratio IC50” value (MOLT-4 [2]) was 3 and the Activity (MOLT-4 [13]) was 17.83%. For the same compound, the Activity (MOLT-4 [14]) was 38.52%, the Activity (MOLT-4 [15]) was 26.61% and the Activity (MOLT-4 [16]) was 17.04%. It also gave an Activity (MOLT-4 [17]) of 82.17%, an Activity (MOLT-4 [18]) of 10.48% and an Activity (MOLT-4 [19]) of 5.89%. For the same compound, the Activity (MOLT-4 [20]) was 1.46% and the “fold change (FC)” value (MOLT-4 [21]) was 21.
